Assays:
human DAT [1] = biological target: T1, human DAT (Homo sapiens, UniProt Q01959); experiment: Transporter-mediated ionic currents, whole cell patch clamp, HEK-293 human DAT; assay type: cell-based; details: voltage clamped to −60 mV, 300 nM to 300 μM
How it was run: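 HEK-293 cells stably expressing human DAT were seeded at low density 24 h before recording. Whole-cell voltage clamp was held at −60 mV, with K-gluconate/EGTA pipette solution (pH 7.2) and NaCl/glucose HEPES bath (pH 7.4). Test compound (300 nM–300 μM) was applied by rapid superfusion. Passive holding currents were subtracted, traces low-pass filtered at 100 Hz, and currents normalised to 10 μM endogenous substrate. One-way ANOVA; n=3.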

human SERT [2] = biological target: T2, human SERT (Homo sapiens, UniProt P31645); experiment: Uptake inhibition in HEK-293 cells expressing human SERT; assay type: cell-based
T2 sequence (P31645 whole entry): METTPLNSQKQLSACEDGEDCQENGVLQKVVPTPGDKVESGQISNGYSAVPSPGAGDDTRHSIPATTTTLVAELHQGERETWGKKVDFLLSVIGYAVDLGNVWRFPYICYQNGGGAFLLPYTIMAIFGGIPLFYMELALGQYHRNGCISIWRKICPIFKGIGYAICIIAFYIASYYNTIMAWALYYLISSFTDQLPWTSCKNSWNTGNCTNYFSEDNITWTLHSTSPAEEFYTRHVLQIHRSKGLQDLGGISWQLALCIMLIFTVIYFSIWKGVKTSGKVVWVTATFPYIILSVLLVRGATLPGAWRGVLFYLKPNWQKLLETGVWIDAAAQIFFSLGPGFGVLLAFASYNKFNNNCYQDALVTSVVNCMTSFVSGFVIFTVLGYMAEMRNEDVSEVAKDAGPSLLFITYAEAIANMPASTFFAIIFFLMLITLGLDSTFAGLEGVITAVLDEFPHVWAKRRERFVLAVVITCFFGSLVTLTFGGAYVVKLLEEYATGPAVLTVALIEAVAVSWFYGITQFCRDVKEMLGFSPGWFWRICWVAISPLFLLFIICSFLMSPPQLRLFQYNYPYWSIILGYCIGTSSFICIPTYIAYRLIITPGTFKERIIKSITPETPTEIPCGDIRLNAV

DAT [3] = details: 100 μM drug; ref Dolan et al. (2018); cited from earlier work
SERT [4] = biological target: T3, SERT (Rattus norvegicus, UniProt P31652); experiment: Release of [3H]5-HT from rat brain synaptosomes; assay type: biochemical
T3 sequence (P31652 whole entry): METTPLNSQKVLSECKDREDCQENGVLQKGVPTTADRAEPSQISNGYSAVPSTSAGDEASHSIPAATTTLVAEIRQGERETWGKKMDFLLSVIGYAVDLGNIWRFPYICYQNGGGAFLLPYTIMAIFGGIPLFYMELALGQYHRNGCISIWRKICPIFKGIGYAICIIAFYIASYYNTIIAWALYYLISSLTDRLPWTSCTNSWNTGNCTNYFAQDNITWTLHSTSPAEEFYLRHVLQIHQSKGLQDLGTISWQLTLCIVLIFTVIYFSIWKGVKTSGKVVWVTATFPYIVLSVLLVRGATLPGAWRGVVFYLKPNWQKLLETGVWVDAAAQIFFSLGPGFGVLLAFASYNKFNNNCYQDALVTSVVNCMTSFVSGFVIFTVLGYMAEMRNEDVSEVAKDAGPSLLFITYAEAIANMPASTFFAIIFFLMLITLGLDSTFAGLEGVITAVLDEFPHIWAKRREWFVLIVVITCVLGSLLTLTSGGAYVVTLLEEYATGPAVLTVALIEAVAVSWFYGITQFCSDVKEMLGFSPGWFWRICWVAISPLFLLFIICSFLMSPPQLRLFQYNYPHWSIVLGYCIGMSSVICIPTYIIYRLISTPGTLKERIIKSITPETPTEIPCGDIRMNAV

human DAT [5] = biological target: T1, human DAT; experiment: Efflux; assay type: cell-based; details: HEK-293 human DAT, 10 μM drug, with or without 10 μM monensin
DAT [6] = biological target: T4, DAT (Rattus norvegicus, UniProt P23977); experiment: Release of [3H]MPP+ from rat brain synaptosomes; assay type: biochemical; details: 0.1 nM to 10 μM
T4 sequence (P23977 whole entry): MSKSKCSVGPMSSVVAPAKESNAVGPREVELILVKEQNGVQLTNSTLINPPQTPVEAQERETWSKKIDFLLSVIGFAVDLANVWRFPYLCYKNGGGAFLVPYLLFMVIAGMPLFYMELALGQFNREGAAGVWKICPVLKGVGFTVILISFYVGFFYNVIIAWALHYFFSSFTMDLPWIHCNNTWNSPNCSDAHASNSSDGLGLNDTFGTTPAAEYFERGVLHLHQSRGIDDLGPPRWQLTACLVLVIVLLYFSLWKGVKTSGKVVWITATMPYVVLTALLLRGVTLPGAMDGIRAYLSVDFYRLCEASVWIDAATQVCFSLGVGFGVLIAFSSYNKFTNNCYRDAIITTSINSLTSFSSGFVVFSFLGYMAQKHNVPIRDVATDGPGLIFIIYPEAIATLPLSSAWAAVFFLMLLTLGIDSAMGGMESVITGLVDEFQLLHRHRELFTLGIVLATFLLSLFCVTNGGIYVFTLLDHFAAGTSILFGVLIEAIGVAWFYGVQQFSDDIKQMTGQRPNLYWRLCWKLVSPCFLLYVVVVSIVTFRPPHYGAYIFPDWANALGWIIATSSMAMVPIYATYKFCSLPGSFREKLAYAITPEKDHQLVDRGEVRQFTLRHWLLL
How it was run: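 Crude synaptosomes were prepared from rat caudate: homogenized in ice-cold 10% sucrose, spun at 1000 g for 10 min, supernatant kept. They were preloaded for 1 h with 9 nM [3H]MPP+ in Krebs-phosphate buffer; all buffers contained 1 μM reserpine. Test compound was applied at 0.1 nM–10 μM in triplicate. Release was stopped by vacuum filtration and counted by scintillation. EC50 was derived by nonlinear regression; n=3.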

human SERT [7] = biological target: T2, human SERT; experiment: Efflux; assay type: cell-based; details: HEK-293 human SERT; for [3H]5-HT efflux at SERT: 10 μM drug; for effect of monensin on drug-evoked [3H]5-HT efflux at SERT: 10 μM drug plus 10 μM monensin
How it was run: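 HEK-293 cells stably expressing YFP-tagged human SERT, seeded at 40,000 cells/well on poly-D-lysine-coated coverslips. Preloaded with 0.3 μM radiolabelled substrate for 20 min at 37 °C, then superfused at 25 °C, 0.7 mL/min, with Krebs Ringer HEPES (pH 7.4). Fractions collected every 2 min. After a 40-min washout baseline, 10 μM test compound was added alone or with 10 μM monensin. Cells were lysed in 1% SDS and counted by scintillation. Analysis: two-way ANOVA with Tukey; n=3, triplicate.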

SERT [8] = biological target: T3, SERT; experiment: Uptake inhibition of [3H]5-HT in rat brain synaptosomes; assay type: biochemical
human DAT [9] = biological target: T1, human DAT; experiment: Uptake inhibition in HEK-293 cells expressing human DAT; assay type: cell-based
DAT [10] = biological target: T4, DAT; experiment: Uptake inhibition of [3H]dopamine in rat brain synaptosomes; assay type: biochemical; details: for DAT/SERT ratio ([DAT IC50]^−1/[SERT IC50]^−1): synaptosome uptake assays, higher value indicates greater DAT-selectivity
motor activity = experiment: Motor activity and stereotypy; assay type: in vivo, rat; details: rats, 1 and 3 mg/kg i.v.; for motor activity (forward locomotion): compared to saline
How it was run: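 Conscious, tethered male Sprague-Dawley rats were acclimated overnight in photobeam arenas and tracked for forward locomotion and stereotypy during microdialysis. Dosing was i.v. via jugular catheter: 1 mg/kg at time zero, then 3 mg/kg 60 min later; saline controls received 1 mL/kg on the same schedule. Data are % of basal preinjection values; N=6–7/group; two-way ANOVA (treatment × time) with Bonferroni tests against saline.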

DAT and SERT = details: HEK-293 cells, uptake inhibition; ref Simmler et al. 2013; 2014; cited from earlier work
human SERT [11] = biological target: T2, human SERT; experiment: Transporter-mediated ionic currents, whole cell patch clamp, HEK-293 human SERT; assay type: cell-based; details: voltage clamped to −60 mV, 300 nM to 300 μM
[12] = system: extracellular dopamine and 5-HT in nucleus accumbens; experiment: In vivo microdialysis in the nucleus accumbens of conscious rats; details: rat nucleus accumbens dialysate
How it was run: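 Male Sprague-Dawley rats (300–400 g) were implanted under ketamine/xylazine with a jugular catheter and a nucleus accumbens guide cannula, then recovered ≥1 week. Probes were perfused with Ringer's at 0.6 μL/min, and 20-min dialysates were assayed for dopamine and 5-HT by HPLC-ECD. After three stable baselines, rats received 1 mg/kg i.v. at time zero, then 3 mg/kg at 60 min; controls received saline 1 mL/kg. Data are % of baseline; N=6–7/group; two-way ANOVA, Bonferroni.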

[13] = 3 mg/kg i.v. given 60 min after 1 mg/kg

T1 sequence (Q01959 whole entry, the tested form may be a part): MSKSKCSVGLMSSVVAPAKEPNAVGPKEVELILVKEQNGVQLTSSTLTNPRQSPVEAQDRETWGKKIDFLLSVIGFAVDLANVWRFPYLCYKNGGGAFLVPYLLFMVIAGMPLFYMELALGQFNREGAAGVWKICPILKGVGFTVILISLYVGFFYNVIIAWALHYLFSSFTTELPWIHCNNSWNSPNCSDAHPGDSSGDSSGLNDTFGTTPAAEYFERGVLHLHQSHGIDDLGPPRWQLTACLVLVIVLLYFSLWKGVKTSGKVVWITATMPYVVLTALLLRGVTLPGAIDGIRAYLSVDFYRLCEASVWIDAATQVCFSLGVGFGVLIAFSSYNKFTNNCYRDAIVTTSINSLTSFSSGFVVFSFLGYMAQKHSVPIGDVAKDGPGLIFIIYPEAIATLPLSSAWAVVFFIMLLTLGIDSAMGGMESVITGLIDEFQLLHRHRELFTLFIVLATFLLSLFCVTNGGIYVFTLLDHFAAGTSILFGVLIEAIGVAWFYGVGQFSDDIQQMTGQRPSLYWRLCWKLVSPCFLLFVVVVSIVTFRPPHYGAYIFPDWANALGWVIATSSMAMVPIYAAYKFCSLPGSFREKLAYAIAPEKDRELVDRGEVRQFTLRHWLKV

Structure (SMILES)	transporter-mediated currents at DAT (human DAT [1])	IC50 (human SERT [2])	drug-induced current at DAT as fraction of current induced by dopamine (DAT [3])	EC50 (SERT [4])	[3H]MPP+ efflux at DAT (human DAT [5])	release of [3H]MPP+ at DAT (DAT [6])	[3H]5-HT efflux at SERT (human SERT [7])	effect of monensin on drug-evoked [3H]5-HT efflux at SERT (human SERT [7])	IC50 (SERT [8])	IC50 (human DAT [9])	IC50 (DAT [10])	DAT/SERT ratio ([DAT IC50]^−1/[SERT IC50]^−1) (DAT [10])	motor activity (forward locomotion) (motor activity)	DAT/SERT ratio (DAT and SERT)	SERT-mediated inward currents (human SERT [11])	extracellular 5-HT levels increase ([12]; 1 mg/kg i.v.)	extracellular dopamine levels above baseline ([12]; 1 mg/kg i.v.)	extracellular 5-HT levels increase [12, 13]	extracellular dopamine levels increase [12, 13]	other results
CCC(NC)C(=O)c1ccc2c(c1)OCO2 (stereo not shown) [butylone, 1-(1,3-Benzodioxol-5-yl)-2-(methylamino)butan-1-one]	no discernable currents	24400 ± 2000 nM	< 20%	330 ± 40 nM	neither butylone nor pentylone evoked [^3H]MPP^+ efflux at DAT	failed to produce efficacious release	evoked [^3H]5-HT efflux at SERT	markedly enhanced	1430 ± 160 nM	1440 ± 100 nM	400 ± 20 nM	3.6	increased motor activity	2.1	dose-related induction of SERT-mediated inward currents	3 fold	2 fold	~7 fold	about 3.5 fold	–
CCCC(NC)C(=O)c1ccc2c(c1)OCO2 (stereo not shown) [pentylone, 1-(1,3-benzodioxol-5-yl)-2-(methylamino)pentan-1-one]	no discernable currents	11700 ± 500 nM	< 20%	1030 ± 180 nM	neither butylone nor pentylone evoked [^3H]MPP^+ efflux at DAT	failed to produce efficacious release	evoked [^3H]5-HT efflux at SERT	markedly enhanced	1360 ± 100 nM	310 ± 70 nM	120 ± 10 nM	11.4	increased motor activity	6.2	dose-related induction of SERT-mediated inward currents	no effect	2 fold	3 fold	about 3.5 fold	efficacy of SERT-mediated release (SERT [4]; rat brain synaptosomes, [3H]5-HT release): 48 % of Emax; stereotypy (repetitive movements) (motor activity; post hoc tests vs saline): increased stereotypy
